This is an account of results in ChEMBL document CHEMBL1141084, “Analogues of thiolactomycin as potential antimalarial agents” (J Med Chem, 2005).

In one assay the test system is Leishmania donovani. The experiment in a line: Inhibitory concentration against amastigotes of Leishmania donovani strain MHOM/ET/67/L82 upon incubation at 37 degrees C for 72 hours using alamar blue. (In general: The colour change of resazurin is a common sign of viable cells or microbes.)
For the next assay, the system named is Plasmodium falciparum. The experiment in a line: In vitro inhibitory concentration against chloroquine-resistant, pyrimethamine-resistant Plasmodium falciparum K1. It counts as functional, organism-based. The settings on record: Plasmodium falciparum.
A further assay deals with Trypanosoma cruzi. The assay is described as follows: Inhibitory concentration against Trypanosoma cruzi [Tulahuen strain C2C4] in rat skeletal myoblasts upon incubation at 37 degrees C for 4 days in 5% CO2. It counts as functional, organism-based. The settings on record: Trypanosoma cruzi, 96 h.
Assay [1] deals with Trypanosoma brucei rhodesiense. The experiment in a line: Inhibitory concentration against Trypanosoma brucei rhodesiense STIB 900 upon incubation at 37 degrees C in 5% CO2 for 72 hours. The assay is classed as functional, organism-based. To be noted: Trypanosoma brucei, 72 h.
Assay [2] deals with T1, Beta-ketoacyl-ACP-synthase III (Plasmodium falciparum) (UniProt O77078).
T1 sequence (whole entry): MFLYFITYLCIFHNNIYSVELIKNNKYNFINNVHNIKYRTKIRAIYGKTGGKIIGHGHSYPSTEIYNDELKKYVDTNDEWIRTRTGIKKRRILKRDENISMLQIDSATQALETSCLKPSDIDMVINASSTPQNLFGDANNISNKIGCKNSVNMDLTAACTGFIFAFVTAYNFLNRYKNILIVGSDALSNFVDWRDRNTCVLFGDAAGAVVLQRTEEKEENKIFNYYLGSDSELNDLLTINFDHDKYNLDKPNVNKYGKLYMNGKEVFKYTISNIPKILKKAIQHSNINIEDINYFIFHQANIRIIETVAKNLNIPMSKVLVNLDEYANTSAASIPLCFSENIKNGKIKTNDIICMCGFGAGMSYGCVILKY
The assay is described as follows: Percent inhibition of recombinant Plasmodium falciparum beta-Ketoacyl-acyl carrier protein synthase III activity (MBP-pfKASIII) expressed in E. coli cells using [1-14C]acetyl-CoA as radioligand upon incubation at 37 degrees C for 15 minutes with compound dissolved in 2% DMSO at 10 uM; NA = no activity. An outline of the steps:
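MBP-fused pfKASIII from E. coli BL21(DE3) codon+RIL, amylose-purified, 500 ng per reaction. Buffer: 100 mM NaH2PO4 pH 6.6, with 25 µM E. coli ACP prereduced with 1 mM β-mercaptoethanol (37 °C, 30 min), 1 µg E. coli FabD, 65 µM malonyl-CoA and 45 µM [1-14C]acetyl-CoA. 2% DMSO final; 37 °C, 15 min. Read-out: filter disks, TCA-washed, scintillation-counted.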

The IC50 is the concentration needed to halve the response being measured. A low value points to inhibition by little substance.

With `CCCCCCCCCCC1(C)NC(=O)C(C(C)=O)=C1O` (stereo not given), the IC50 with Leishmania donovani was 3 µM; in the assay on Plasmodium falciparum it was 63 µM; in the assay on Trypanosoma cruzi, 153 µM; in assay [1], 7 µM. In addition, the inhibition entry in assay [2] is “No activity”.
For `C=CCC1(CCC)C(=O)SC(C)(CCCCCCCCCC)C1=O` (stereo not given), in that order: 82 µM, 19 µM, 47 µM, 9 µM and “No activity”.
For `CCCCCCCCCCC1(C)SC(=O)C(C/C=C(/C)CCC=C(C)C)(CCC)C1=O` (stereo not given), in that order: above 66 µM, 77 µM, above 66 µM, above 200 µM and “No activity”.
